Experimental data taken from BindingDB's records for doi:10.1021/jm3006355 (Bar-Ilan University, 2012).

Target: P2Y purinoceptor 1 (Meleagris gallopavo, UniProt P49652)
Test: Agonist activity at turkey P2Y1R expressed in 1321N1 cells assessed as increase in intracellular calcium concentration by spectrofluorimetry
How it was run: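 Cell suspensions were treated with nucleotide at various concentrations at 37 °C in 10 mM Hepes-buffered saline pH 7.4 with 1 mM CaCl2 and 1 mM MgCl2. Maximal [Ca2+]i rise was read by dual-excitation spectrofluorometry and fitted to give EC50. Three experiments on separate days.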

Chain of P2Y purinoceptor 1 (P49652 whole entry): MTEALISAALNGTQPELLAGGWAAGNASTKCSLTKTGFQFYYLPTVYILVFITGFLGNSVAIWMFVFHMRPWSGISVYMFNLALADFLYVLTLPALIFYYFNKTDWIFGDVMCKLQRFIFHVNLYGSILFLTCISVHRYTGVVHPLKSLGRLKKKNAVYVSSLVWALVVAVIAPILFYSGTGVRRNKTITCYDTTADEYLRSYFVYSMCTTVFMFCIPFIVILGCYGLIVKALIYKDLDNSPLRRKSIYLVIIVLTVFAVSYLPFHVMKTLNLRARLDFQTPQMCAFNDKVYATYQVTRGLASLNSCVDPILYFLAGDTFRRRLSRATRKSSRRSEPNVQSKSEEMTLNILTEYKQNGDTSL

Compound: B[P@@](=O)(OC[C@H]1O[C@@H](n2cnc3c(N)nc(SC)nc32)[C@H](O)[C@@H]1O)OP(=O)(O)O
- EC50: 34 nM
